According to PubChem BioAssay:

biological target: Muscarinic acetylcholine receptor M4 (Homo sapiens) (UniProt P08173); assay: compounds altering M4/GIRK thallium flux, either direction, primary screen, M4 allosteric agonist project, cell-based, HEK293 M4/GIRK, BTC-AM (AID 625); details: at 10 µM, actives lie on both sides;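 further: thallium influx through GIRK channels coupled to M4 in HEK293 cells with BTC-AM dye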
Outline: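 Material: M4/GIRK1/GIRK2 stable HEK293 cell line. Medium: pH 7.3 thallium assay buffer. Dosing: single compound concentration, 10 µM final. Schedule: 1 h dye loading, 2 min kinetic read. Measured by: kinetic fluorescence with BTC-AM dye. Read-out: post-addition slope, 15–24 s, of baseline-normalized fluorescence. Benchmarks: carbachol and DMSO controls.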

Sequence of Muscarinic acetylcholine receptor M4 (Homo sapiens) (P08173 whole entry, looked up): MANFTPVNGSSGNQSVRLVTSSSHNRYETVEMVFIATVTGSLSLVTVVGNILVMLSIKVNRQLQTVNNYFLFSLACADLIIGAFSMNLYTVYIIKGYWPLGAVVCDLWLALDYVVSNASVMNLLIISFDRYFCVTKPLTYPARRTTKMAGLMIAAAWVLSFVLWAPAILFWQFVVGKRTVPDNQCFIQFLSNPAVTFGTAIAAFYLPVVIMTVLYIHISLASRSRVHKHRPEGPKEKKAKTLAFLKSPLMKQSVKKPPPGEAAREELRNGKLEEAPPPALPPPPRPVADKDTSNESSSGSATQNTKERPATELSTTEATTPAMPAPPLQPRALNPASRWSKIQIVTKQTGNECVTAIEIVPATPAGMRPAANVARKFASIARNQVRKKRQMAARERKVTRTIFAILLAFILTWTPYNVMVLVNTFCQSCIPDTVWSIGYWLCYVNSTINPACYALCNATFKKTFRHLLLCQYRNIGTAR

Fluorescence slope, inactive:
CCC(=NC(C)c1ccccc1)c1c(O)n(C)c(=O)n(C)c1=O (stereo not given) 0.00372, O=C(c1ccc(S(=O)(=O)N2CCOCC2)cc1)N1CCc2ccccc2C1 0.00485, CCOC(=O)C1CCN(C(=O)C2CCN(S(=O)(=O)c3cc(Cl)ccc3Cl)CC2)CC1 0.00485, CCn1cnc2cc(NCc3cccc(OC)c3O)ccc21 0.00434, CC(OC1=CC(=O)CCC1)C(=O)c1ccccc1 (stereo not given) 0.00642, CCC(=O)N1CCc2cc(S(=O)(=O)CCC(=O)Nc3ccc(C)c(F)c3)ccc21 0.00659, Cc1ccc(Cl)cc1NC(=O)CSc1nnc(C)n1-c1ccccc1 0.00502, O=C(CN1CCOCC1)Nc1cccc(C(=O)Nc2cccc(C(F)(F)F)c2)c1 0.0065, COc1cccc(NC(=O)COc2ccccc2C(N)=O)c1 0.00613, COc1ccc(C)cc1S(=O)(=O)N1CCN(Cc2ccccc2)CC1 0.00529, Cc1ccc(OCC(O)Cn2c(=N)n(CCN3CCCCC3)c3ccccc32)cc1 (stereo not given) 0.00474, CCCCC(NC(C)=O)c1nc2ccccc2n1CCC (stereo not given) 0.00541, O=C(c1cc(-c2ccco2)nn1-c1cccc(Cl)c1)N1CCCCC1 0.0049, COC(=O)C1=C(C)NC(=O)C1(NC(=O)CN1CCCC1=O)C(F)(F)F (stereo not given) 0.00621, CN1CCN(S(=O)(=O)c2ccc(Sc3nnc(-c4cccs4)n3-c3ccccc3)nc2)CC1 0.00549, CC(C)N(C=O)C1(C(=O)NC2CCCCC2)CCCCC1 0.00567, COc1ccc(NC(=O)CSc2nnc(-c3ccncc3)n2CC2CCCO2)c(OC)c1 (stereo not given) 0.00641, CC1(C)CC(=O)c2cnc(NCc3ccco3)nc2C1 0.00659, c1ccc2c(c1)C(=Nn1cnnc1)c1ccccc1-2 0.00319, O=C(CN1C(=O)NC(Cc2ccccc2)C1=O)Nc1ccccc1 (stereo not given) 0.00658, O=C1CSC(c2cn(-c3ccccc3)nc2-c2ccccc2)N1Cc1ccco1 (stereo not given) 0.00714, CN(C)S(=O)(=O)c1ccc2c(c1)C(CC(=O)O)OC2=O (stereo not given) 0.00625, COc1ccc2nc(NC(=O)CSc3nnc(-c4ccoc4C)n3C)sc2c1 0.00441, COCCn1nnnc1C(C(C)C)N(Cc1cccnc1)Cc1ccccc1Cl (stereo not given) 0.00529, O=C(NCc1cccs1)C(Cc1ccccc1)NS(=O)(=O)c1cccs1 (stereo not given) 0.00454, COC(=O)C1=C(C)N(c2ccc(C(=O)OC)cc2)C(=O)C1 0.00678, Cc1ccc(-n2c3c(cc(C(=O)O)c2=O)C(=O)CC(C)(C)C3)cc1 0.00507, COc1ccc(OC)c(NC(=O)CCN2CCN(c3ccccc3F)CC2)c1 0.00417, OCc1nc(CO)n(Cc2ccccc2)n1 0.00536, O=C(COc1ccc(Cl)cc1)Nc1nc(-c2cccs2)cs1 0.00605, CCNS(=O)(=O)c1ccc(S(=O)(=O)N(Cc2ccccn2)C2CCCCC2)cc1 0.00588, CC1N=C2c3ccccc3N=C(SCc3cc(=O)n4cc(Cl)ccc4n3)N2C1=O (stereo not given) 0.00478, CCOC(=O)C1=C(C)N(C)C(C)=C(C(=O)OCC)C1c1cccnc1 0.00631, FC(F)Sc1nnc(-c2cccs2)n1-c1ccccc1 0.00612, Cc1noc(NS(=O)(=O)c2ccc(N3C(=O)c4ccccc4C3=O)cc2)c1C 0.00521, CC(=O)N1CCc2cc(S(=O)(=O)NCCC3=CCCCC3)ccc21 0.00546, Cc1onc(-c2ccccc2)c1C(N)=O 0.00641, CC(C(=O)Nc1ccccc1-c1ccccc1)N1CCN(C(=O)c2ccco2)CC1 (stereo not given) 0.00807, CNC(=O)CSc1nnc(-c2cc(C)cc(C)c2)o1 0.00519, CCOc1ccc(Cl)cc1S(=O)(=O)N1CCCC1 0.00537
